Measurements gathered from unrelated publications.
Lines come from different studies, so protocols differ.
CDK5 with p25: Cyclin-dependent kinase 5, with p25 (CDK5, Homo sapiens, UniProt Q00535)
CDK5: Cyclin-dependent kinase 5 (CDK5, Homo sapiens, UniProt Q00535)
CDK5 with p35: Cyclin-dependent kinase 5, with p35 (CDK5, Homo sapiens, UniProt Q00535)

`CCCOc1ccc(OC)c(F)c1C(=O)c1ccc(C(=O)N[C@@H]2CNC[C@H]2NC(=O)c2ccc3[nH]ncc3c2)cc1` has a remaining activity of 85% (CDK5 with p25; enzyme activity, inhibitor; 0.75 µM).
`CS(=O)(=O)N1CCCC(NC(=O)[C@H](CCC2CCCCC2)NC(=O)c2ccc(CNc3ncnc4c3nnn4-c3ccccc3)cc2)C1` (stereo partly shown) has a remaining binding of 94% (CDK5; cell-free assay, competition with immobilised ligand; 0.1 µM).
For `CN(C)C1CCN(CC#Cc2nn(C3CCCC3)c3nc(NCc4ccccc4)ncc23)C1` (stereo not shown), the inhibition was 3% (CDK5 with p25; enzyme activity, inhibitor, FRET; 1 µM).
The remaining signal of `O=C1NC(=O)c2cc(Nc3ccc(F)cc3)c(Nc3ccc(F)cc3)cc21` is reported as 98.5% (CDK5 with p35; cell-free assay; 0.5 µM).
The activity vs control of `CC(C)c1ccc(NC(=O)c2cccs2)c(-c2nc3ccccc3[nH]c2=O)c1` is reported as 95% (CDK5 with p25; enzyme activity, inhibitor; 1 µM).
With `CO[C@@H](C)c1c(Nc2ccc([C@@H](N(C)C(=O)C3CCS(=O)(=O)CC3)C(F)(F)F)cc2)cnc2cc(Cl)nn12` the remaining binding was 99% (CDK5; cell-free assay, competition with immobilised ligand; 1 µM).
For `CC[C@H](C)[C@H](NC(=O)[C@H](CCC(N)=O)NC(=O)[C@H](CC(C)C)NC(=O)[C@H](CCSC)NC(=O)[C@H](CCCCN)NC(=O)[C@H](CO)NC(=O)[C@H](CO)NC(=O)[C@H](CCSC)NC(=O)[C@H](CC(C)C)NC(=O)[C@H](CC(N)=O)NC(=O)[C@@H](NC(=O)[C@@H](NC(=O)[C@H](CO)NC(=O)[C@H](CC(C)C)NC(=O)[C@H](CS)NC(=O)[C@H](CCCNC(=N)N)NC(=O)[C@H](CC(=O)O)NC(=O)[C@H](Cc1c[nH]c2ccccc12)NC(=O)[C@H](Cc1ccccc1)NC(=O)[C@H](C)NC(=O)[C@H](CCC(=O)O)NC(=O)[C@@H](N)CCCCN)C(C)C)[C@@H](C)CC)C(=O)N[C@@H](CC(N)=O)C(=O)N[C@@H](C)C(=O)O`, the remaining activity was 59% (CDK5 with p25; enzyme activity, inhibitor, radiometric; 100 µM, 20 min).
`Cc1ccc(NC(=O)c2ccc(C)c(C(F)(F)F)c2)cc1C#Cc1nn(C2CCC(O)CC2)c2ncnc(N)c12` (stereo not shown) gave a remaining signal of 127% (CDK5 with p35; cell-free assay; 10 µM).
`Nc1nc(Nc2ccc(S(N)(=O)=O)cc2)nn1C(=O)c1c(F)cccc1F` has a remaining signal of 0.212% (CDK5 with p35; cell-free assay; 0.5 µM).
For `Cc1cc(NC(=O)c2cccc3cc(-c4cccc5[nH]nc(N)c45)ccc23)ccc1F`, the activity vs control was 103% (CDK5 with p35; enzyme activity, inhibitor; 0.1 µM).
For `COc1ccc2c(c1)O[C@@H](c1ccc(OC)c(OC)c1)C[C@H]2NC(=O)C1(c2ccc3c(c2)OC(F)(F)O3)CC1`, the remaining binding was 100% (CDK5; cell-free assay, competition with immobilised ligand; 1 µM).
The remaining signal of `N#CCCc1ccc2c(c1)-c1[nH]c3ccc([N+](=O)[O-])cc3c1CC(=O)N2` is reported as 2.6% (CDK5 with p35; cell-free assay; 0.5 µM).
With `CC(=O)c1c(NS(C)(=O)=O)c2cc(-c3ccc(Cl)cc3)c(-c3ccc(Cl)cc3Cl)nc2n(C)c1=O` the remaining binding was 100% (CDK5; cell-free assay, competition with immobilised ligand; 1 µM).
`Nc1ncnc2occ(-c3ccc(NC(=O)Nc4cc(C(F)(F)F)ccc4F)cc3)c12` has a remaining signal of 0.55% (CDK5; cell-free assay, inhibitor; 20 µM).
`Oc1ccc(-c2nc(-c3ccncc3)c(-c3ccc(F)cc3)[nH]2)cc1` has a remaining signal of 97.3% (CDK5 with p35; cell-free assay; 0.5 µM).
With `C[C@H](c1ccnc(Nc2nc3ccc(-c4cc(N(C)C)ncn4)cc3[nH]2)c1)N1CCN(C(=O)CC(F)(F)F)CC1` the remaining binding was 86% (CDK5; cell-free assay, competition with immobilised ligand; 0.1 µM).
The remaining signal of `O=C1Nc2ccc(Cl)cc2C1=Cc1cc(Cl)c(O)c(Cl)c1` is reported as 94.5% (CDK5 with p35; cell-free assay; 0.5 µM).
`CNC(=O)c1ccc(Nc2ncc(C(F)(F)F)c(NCc3nccnc3N(C)S(C)(=O)=O)n2)cc1` gave a remaining binding of 81% (CDK5; cell-free assay, competition with immobilised ligand; 0.1 µM).
For `Cc1ccc(C(=O)NCc2ccsc2)cc1C#Cc1cn(C(C)C)c2ncnc(N)c12`, the activity vs control was 95% (CDK5 with p25; enzyme activity, inhibitor; 1 µM).
